High-throughput results as filed in PubChem BioAssay.
HSF1 activator = increases HSF-1 driven luciferase reporter signal. activation, % at 9 µM. hit rate 1.7% among 300,000. NIH3T3-HGL HSF-1 luciferase reporter, MG132, 8 h; 100% = twice DMSO control signal. AID 504408;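 active = mean replicate activation of at least 50% with a set share of replicates each reaching 50%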;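 also: 0% = median of the neutral control wells and 100% = twice that signal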
T cruzi repl = blocks replication of Trypanosoma cruzi. T. cruzi beta-gal in NIH3T3, luminescence, 90 h. inhibition, % (test concentration not listed). hit rate 1.4% among 300,000;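 active = mean inhibition across valid replicates above about 55%, limit read from the data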;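 also: signal also drops with host cell toxicity which is not excluded here; 0% = plate median of DMSO wells and 100% = zero luminescence signal; higher percent means less beta-gal luminescence so fewer parasites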
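Incubation – ≥90 h infection period, 3 h prior cell attachment · System – NIH/3T3 fibroblasts plus reporter T. cruzi · Doses – compound pinned at 50 nL/well, DMSO · Read-out basis – percent inhibition of parasite-derived β-gal signal · Signal – luminescent β-galactosidase signal after 60 min lysis · Also added – 5000 T. cruzi trypomastigotes/well · Medium – Low-serum DMEM with 2% FBS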
HSF1 inhib = HSF1 inhibition; activity change, negative = inhibition, % at 7.5 µM (by protocol); hit rate 0.77% among 300,000; NIH3T3-HGL HSE-luciferase, MG132-induced, luminescence 8 h; hits give low values;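 active = more than half of replicate wells show activity change below -50%, luminescence cut by over half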;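 also: luciferase reports HSF-1 transcriptional activity via heat shock element; 0% = median of DMSO wells and -100% = zero luminescence signal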
L major viab = Leishmania major promastigote growth inhibition; Leishmania major promastigotes, resazurin fluorescence viability; inhibition, % at 10 µM; hit rate 9% among 200,000; in the data active = inhibition above about 50%;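 also: promastigotes grown with compound for 44 hours at 28 °C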
Hsp70 activator = transcriptional activators of Hsp70; hit rate 0.04% among 200,000; activation, % at 10 µM; HeLa Hsp70 promoter luciferase reporter, luminescence; scaled: vehicle 0, proteasome-inhibitor control 100%;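 active = activation above the mean across all tested compounds plus 3 SD, cutoff set per campaign, cut at about 5.5% in these data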;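 also: 100% = MG132 at 30 µM as the positive control and 0% = DMSO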
An asterisk follows results filed as active. Only a selection was taken, and hits are over-represented in it overall.

CCOC(=O)C1(CCOc2ccccc2)CCN(Cc2cccc(-n3cccn3)c2)CC1 was read as HSF1 activator -70, T cruzi repl 38, HSF1 inhib -60*, L major viab 93* and Hsp70 activator 0.
`CS(=O)(=O)Nc1cccc(C2=NN(S(=O)(=O)c3ccccc3)C(c3ccco3)C2)c1` (stereo not given) gave HSF1 activator 9, T cruzi repl 6, HSF1 inhib -2, L major viab 16 and Hsp70 activator 0.
CCC(C)(C)n1nnnc1C(c1ccncc1)N1CCN(c2cccc(OC)c2)CC1 (stereo not given) was read as HSF1 activator 12, T cruzi repl 28, HSF1 inhib 17, L major viab 54* and Hsp70 activator 0.
Screening COC(=O)C/C=N/N=C1/NC(=O)/C(=C/C(=O)O)S1 returned HSF1 activator 24, T cruzi repl -9 and HSF1 inhib 0.
For [O-]/[N+](=C\c1ccncc1)c1ccc(Br)cc1 the results were HSF1 activator 117*, T cruzi repl -9, HSF1 inhib 78, L major viab 1 and Hsp70 activator 0.
Cn1cc(-c2ccccc2C(N)=O)c(=O)c2ccccc21 was read as HSF1 activator 2, T cruzi repl -12, HSF1 inhib -7, L major viab -1 and Hsp70 activator 0.
`Cc1cc(Cl)ccc1OCC(=O)N1CCCCC1` gave HSF1 activator 15, T cruzi repl -1, HSF1 inhib 12, L major viab -4 and Hsp70 activator 0.
Screening CC1(C)C2CCC(C2)C1(C)NC(=O)CN1CCN(Cc2ccccc2)CC1 (stereo not given) returned HSF1 activator -11, T cruzi repl 47, HSF1 inhib -6, L major viab 81* and Hsp70 activator 0.
COc1cccc(CN2CCN(Cc3cccc(Oc4ccccc4)c3)CC2)c1OC was read as HSF1 activator 4, T cruzi repl 12 and HSF1 inhib -1.
`Cc1cc(C(=O)Nc2cccc([N+](=O)[O-])c2C)cs1` gave HSF1 activator 11, T cruzi repl -7 and HSF1 inhib 5.
COc1ccc(-c2nc(CCl)cs2)cc1OC was read as HSF1 activator 14, T cruzi repl -10, HSF1 inhib -4, L major viab 14 and Hsp70 activator 0.
`Cc1ccccc1C(=O)NC1CC2CCCC(C1)N2Cc1ccccc1` (stereo not given) gave HSF1 activator -2, T cruzi repl 11 and HSF1 inhib 5.
Screening Cc1cc(S(=O)(=O)Nc2ccc3ccccc3c2)c(C)s1 returned HSF1 activator 11, T cruzi repl -33, HSF1 inhib 10, L major viab 7 and Hsp70 activator 0.
`O=C(Cn1cc(C(=O)c2ccco2)c2ccccc21)NC1CCCCC1` gave HSF1 activator -90, T cruzi repl 12, HSF1 inhib -87*, L major viab 6 and Hsp70 activator 0.
Screening O=C(COC(=O)CCCN=C1NS(=O)(=O)c2ccccc21)NC(=O)NC1CCCC1 returned HSF1 activator -9, T cruzi repl -8, HSF1 inhib -2, L major viab -6 and Hsp70 activator 0.
`CC1=CC(=O)C=C(C)C1=NOc1ccccc1[N+](=O)[O-]` gave HSF1 activator 1, T cruzi repl -9, HSF1 inhib -5, L major viab 35 and Hsp70 activator 0.
Screening COc1ccc(NC(=O)COC(=O)CCNS(=O)(=O)c2ccc(Cl)cc2)cc1 returned HSF1 activator 7, T cruzi repl 1 and HSF1 inhib 8.
Screening O=C(COc1ccccc1)NCC(=O)N/N=C/c1cc(Br)ccc1OCc1ccccc1 returned HSF1 activator 23, T cruzi repl 8, HSF1 inhib 7, L major viab 10 and Hsp70 activator 0.
CC(C)(CO)N=C1NS(=O)(=O)c2cc([N+](=O)[O-])ccc21 was read as HSF1 activator -16, T cruzi repl 9, HSF1 inhib -1, L major viab -4 and Hsp70 activator 0.
For CSc1ccccc1NC(=O)CO/N=C(\C)c1cc2ccccc2o1 the results were HSF1 activator 40, T cruzi repl 0, HSF1 inhib 6, L major viab 95* and Hsp70 activator 0.
COC(=O)C1=C(C)N(c2cc(Cl)cc(Cl)c2)C(=O)C1 was read as HSF1 activator 4, T cruzi repl -8, HSF1 inhib 15, L major viab 87* and Hsp70 activator 0.
For Cc1ccccc1Nc1cc(C)c2c(O)cccc2n1 the results were HSF1 activator 13, T cruzi repl 19, HSF1 inhib 13, L major viab 75* and Hsp70 activator 0.
